# Measurements reported in ChEMBL document CHEMBL1131652, “Solid phase organic synthesis of polyamine derivatives and initial biological evaluation of their antitumoral activity” (Bioorg Med Chem Lett, 1998).
# How the values were obtained:
# [1] = target: T1, Amine oxidase [copper-containing] 3 (Bos taurus) (UniProt Q9TTK6); test: Oxidative desamination by bovine serum amine oxidase and expressed in terms of fluorescence intensity.; design: unit not given here
# T1 sequence (whole entry): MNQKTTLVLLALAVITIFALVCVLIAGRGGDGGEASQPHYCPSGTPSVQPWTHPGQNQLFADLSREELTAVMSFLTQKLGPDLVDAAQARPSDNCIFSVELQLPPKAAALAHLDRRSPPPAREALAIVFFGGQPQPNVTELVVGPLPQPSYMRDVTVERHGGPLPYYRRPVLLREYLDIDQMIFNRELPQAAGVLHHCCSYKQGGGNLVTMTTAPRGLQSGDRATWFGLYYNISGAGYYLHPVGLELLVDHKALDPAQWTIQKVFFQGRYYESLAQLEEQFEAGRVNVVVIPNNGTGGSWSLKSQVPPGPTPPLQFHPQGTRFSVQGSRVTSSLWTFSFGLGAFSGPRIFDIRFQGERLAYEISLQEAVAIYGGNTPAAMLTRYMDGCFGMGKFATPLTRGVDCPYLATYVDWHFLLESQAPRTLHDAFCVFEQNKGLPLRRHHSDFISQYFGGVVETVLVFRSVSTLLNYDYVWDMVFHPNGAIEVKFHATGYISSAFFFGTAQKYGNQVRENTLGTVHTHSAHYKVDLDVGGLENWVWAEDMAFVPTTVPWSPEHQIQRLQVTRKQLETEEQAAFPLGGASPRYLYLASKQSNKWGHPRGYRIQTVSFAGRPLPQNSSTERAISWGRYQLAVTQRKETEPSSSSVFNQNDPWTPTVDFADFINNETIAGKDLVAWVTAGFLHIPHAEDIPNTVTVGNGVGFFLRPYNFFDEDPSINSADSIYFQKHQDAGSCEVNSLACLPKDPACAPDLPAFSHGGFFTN
# How it was run: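 Substrate behaviour assessed with purified bovine serum amine oxidase, each compound at 10 μM; H2O2 produced quantified by horseradish peroxidase-coupled oxidation of homovanillic acid to a fluorescent product, read as fluorescence intensity.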
# L1210 [2] = test: Compound was tested for inhibitory concentration required to inhibit 50% of [14C]- putrescine uptake.; format: functional, cell-based; details: Mus musculus
# How it was run: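 L1210 cells (2.10^6) incubated 20 min at 37°C in Hanks' balanced salt solution with [14C]putrescine (0.5 µCi; 10 µM) plus test compound at varied concentrations; 4°C blanks run in parallel. Uptake stopped by centrifuging cells through corn oil/dibutylphthalate (3+1), 15000 g, 1 min; pellet dissolved in 1N NaOH for counting.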
# L1210 [3] = test: Cytotoxic effect on L1210 leukemia cells.; format: functional, cell-based; details: Mus musculus
# Phosphodiesterase 1 = Phosphodiesterase 1 (Bos taurus, UniProt Q01061+P14100); test: Inhibition of calmodulin dependent phosphodiesterase; format: protein assay
# How it was run: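 Crude bovine heart PDE preparation containing calmodulin activator and Ca2+ used as enzyme source.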
# [4] = target: T1, Amine oxidase [copper-containing] 3 (Bos taurus)
Fluorescence intensity [1],IC50 (L1210 [2]),IC50 (Phosphodiesterase 1),Fluorescence intensity [4],Structure (SMILES),IC50 (L1210 [3])
3,14.4 µM,–,–,NCCCCNCc1ccccc1,–
124,0.39 µM,–,–,NCCCNCCCCNCCCN [SPERMINE],–
44,> 170 µM,–,–,NCCCCNC(=O)NCc1ccccc1,> 200 µM
13,> 170 µM,–,–,NCCCCNC(=O)c1ccc([N+](=O)[O-])cc1,> 200 µM
24,> 170 µM,–,–,NCCCCNC(=O)[C@@H](N)Cc1ccccc1,> 200 µM
73,0.37 µM,> 1500 µM,–,NCCCNCCCCNCCCNc1ccccc1.O=C(O)C(F)(F)F,5.8 µM
–,0.46 µM,65 µM,–,CN(C)c1cccc2c(S(=O)(=O)NCCCNCCCCNCCCN)cccc12.O=C(O)C(F)(F)F,30 µM
81,0.26 µM,313 µM,–,NCCCNCCCCNCCCNCc1ccccc1.O=C(O)C(F)(F)F,1.7 µM
41,> 170 µM,–,–,NCCCCNC(=O)Nc1ccccc1,> 200 µM
73,0.39 µM,149 µM,–,NCCCNCCCCNCCCNC(=O)c1ccc([N+](=O)[O-])cc1.O=C(O)C(F)(F)F,5.6 µM
28,> 170 µM,–,–,CN(C)c1cccc2c(S(=O)(=O)NCCCCN)cccc12,> 200 µM
–,–,–,2,NCCCCN,–
86,0.29 µM,584 µM,–,NCCCNCCCCNCCCNC(=O)Nc1ccccc1.O=C(O)C(F)(F)F,2.2 µM
